Assay outcomes (PubChem BioAssay)
Rows were chosen to be rich in hits. Some 1.5% of all compounds tested hit in one or more screens of this group.
Spn MK inh: S. pneumoniae MK inhibitors, primary screen, biochemical, PK/LDH-coupled NADH absorbance. inhibition, % at 10 µM. actives 0.48% (n = 65,000). purified MK, PK/LDH-coupled NADH absorbance 340 nm;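 active = ranked among the strongest by inhibition in the single 10 µM screen, a fixed top-ranked set picked for dose follow-up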
PMK inhibit: S. pneumoniae PMK inhibitors, primary screen, biochemical, mevalonate pathway, pilot trial included; AID 539, 2006; inhibition, % at 10 µM; actives 0.49% (n = 65,000); purified PMK, PK/LDH-coupled NADH absorbance 340 nm; phosphomevalonate kinase (Streptococcus pneumoniae D39);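 active = top-ranked compounds by inhibition in the single 10 µM screen, taking a fixed number of the strongest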;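 note: 0% = full reaction with DMSO carrier and 100% = background rate without enzyme reaction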
E coli RNAP: E. coli RNAP inhibitors, biochemical; DNA-directed RNA polymerase subunit beta (Escherichia coli (strain K12)), P0A8V2; E. coli RNA polymerase, fluorescence transcription assay; inhibition, %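 (tested at 10 µM)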; actives 0.2% (n = 62,000); AID 559, 2006; in the data active = inhibition above about 20%;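 note: 0% = enzyme without compound and 100% = no enzyme blank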
DPM-DC inhibit: S. pneumoniae DPM-DC inhibitors, primary screen, biochemical, PK/LDH-coupled NADH fluorescence. purified DPM-DC. AID 556, 2006. actives 0.49% (n = 65,000). diphosphomevalonate decarboxylase (Streptococcus pneumoniae D39). calls only at 10 µM;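 active = the 320 compounds with the highest percent inhibition in the single-dose primary screen, excluding strongly autofluorescent ones, cut at about 32% in these data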;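 note: kinetic rate of NADH fluorescence loss reporting ADP formed by the decarboxylase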
TNAP act DEA: human TNAP enzyme activators, primary screen, biochemical, luminescent, intermediate phosphate acceptor level | Alkaline phosphatase, tissue-nonspecific isozyme (Homo sapiens), P05186 | purified TNAP, CDP-star luminescence, 100 mM DEA, 30 min; stronger effect = higher value; scale: 0 levamisole-inhibited, 1 vehicle-only enzyme | activation factor at 20 µM | 64,000 tested, under 10 active | AID 813, 2007;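 active = activation factor of at least 2 at 20 µM, relative to controls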
Target sequence (P05186 whole entry, looked up): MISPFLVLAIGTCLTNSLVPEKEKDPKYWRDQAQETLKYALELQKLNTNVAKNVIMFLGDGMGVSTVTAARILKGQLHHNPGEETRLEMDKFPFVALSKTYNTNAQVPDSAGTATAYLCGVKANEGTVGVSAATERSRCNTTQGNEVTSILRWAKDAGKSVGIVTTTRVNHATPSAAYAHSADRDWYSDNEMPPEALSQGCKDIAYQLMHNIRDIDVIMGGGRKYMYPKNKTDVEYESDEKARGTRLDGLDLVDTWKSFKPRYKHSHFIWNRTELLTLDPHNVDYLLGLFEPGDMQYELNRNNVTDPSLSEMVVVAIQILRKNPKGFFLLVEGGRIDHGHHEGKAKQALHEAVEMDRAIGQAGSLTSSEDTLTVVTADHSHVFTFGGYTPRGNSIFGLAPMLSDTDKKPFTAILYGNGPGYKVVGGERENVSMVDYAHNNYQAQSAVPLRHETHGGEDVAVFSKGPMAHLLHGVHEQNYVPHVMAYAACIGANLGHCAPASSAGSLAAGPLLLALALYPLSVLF
AP complement: alternative complement pathway inhibitors, primary screen, biochemical, ELISA, human serum, orthogonally pooled compounds | LPS-coated ELISA, C3 deposition; tested in compound mixtures | inhibition, % at 5 µM | actives 0.08% (n = 62,000);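 active = inhibition above 30% in each of the two pooled mixtures holding the compound, so the lower value exceeds 30%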;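 note: 0% = serum in Mg-EGTA without compound and 100% = EDTA serum blank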
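Assay system: Human serum alternative complement pathway, C3 deposition on LPS-coated wells | Incubation: 1 h serum-compound exposure at 37 °C | Doses: 5 µM per compound in ten-compound mixtures | Read-out: Percent inhibition | Technique: ELISA with HRP anti-human C3 antibody, TMB substrate, absorbance 450 nm | Replication: Two pool placements per compound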
Active calls of the source: *; i = inactive; · = no result given; + = active, no number.

SMILES	Spn MK inh	PMK inhibit	E coli RNAP	DPM-DC inhibit	TNAP act DEA	AP complement
O=C(Nc1ccc(N2CCN(Cc3ccccc3Cl)CC2)cc1)c1cccnc1	6.0	4.0	3.5	i	0.9	7.4
Cc1nnc(SCC(=O)Nc2ncc(Cc3ccc(F)cc3)s2)n1N	32.0	44.0*	6.0	i	1	2.3
Nc1nc(-c2ccco2)c(-c2ccco2)s1	1.0	16.0	11.9	i	0.9	3.2
Cn1c2c(c(=O)n(C)c1=O)C(c1cccc(Br)c1)C1C(=O)c3ccccc3C1=N2 (stereo not drawn)	0.0	18.0	1.1	i	0.9	15.8
CCOC(=O)N1CCC(NC(=O)CSc2cc(=O)n(C)c3ccccc23)CC1	35.0	42.0*	3.0	+	0.9	10.5
CCOc1cc(CN2CCN(c3ccc(C(C)=O)cc3)CC2)ccc1OC	44.0*	0.0	9.9	i	1	-5.4
COc1ccc2c(c1OC)CN(C)CCc1cc3c(cc1C(O)C2)OCO3 (stereo not drawn)	12.0	25.0*	3.6	i	1	-8.9
COc1ccc2cc(CN(Cc3cccnc3)Cc3nnnn3Cc3ccccc3)c(=O)[nH]c2c1	9.0	13.0	5.4	i	0.9	0.4
CCC(C)c1ccc(O)c(N)c1 (stereo not drawn)	4.0	4.0	28.2*	i	0.9	14.1
CC1Cc2cc(C3(O)C(=O)c4ccccc4C3=O)ccc2N1 (stereo not drawn)	3.0	5.0	12.6	i	0.8	2.0
CC1Cc2ccccc2N1C(=O)CSc1nnnn1Cc1ccccc1 (stereo not drawn)	10.0	2.0	2.6	i	0.9	-14.4
CCOC(=O)C1CCCN(Cc2ccccc2C)C1 (stereo not drawn)	42.0*	0.0	1.3	i	0.9	-7.2
COc1cc(NC(=O)c2ccc3c(c2)OCO3)c2ncccc2c1	5.0	7.0	9.2	+	0.9	9.9
Cc1ccc(-n2c(CSc3nc(C)cc(C)n3)nnc2SCC(=O)NCc2ccco2)cc1	4.0	26.0*	1.8	i	0.9	11.1
CCOC(=O)N1C(=O)c2cc(OC)ccc2S1(=O)=O	9.0	29.0*	13.0	i	0.9	-0.8
CCOc1ccc2[nH]c(=O)c(CN(CCc3ccccc3)C(=O)c3cnccn3)cc2c1	0.0	16.0	12.1	i	1	5.0
Cc1cc(C(=O)COc2ccc(-c3nnco3)cc2)c(C)n1Cc1ccccc1	0.0	13.0	·	i	0.9	·
Cc1ccc(CNc2ccc3c(c2)OCO3)c(C)c1	0.0	0.0	4.0	i	0.9	6.9
CCOc1ccc2[nH]c(=O)c(CN(CCO)C(=O)CC)cc2c1	0.0	5.0	8.1	i	0.9	5.5
COc1ccc2c(c1)C(=O)N(c1ccccc1OC)C(=O)C2(C)C	0.0	12.0	-3.4	i	0.9	22.2
O=C(Nc1ccccc1C(=O)NCCCn1ccnc1)c1ccccc1	8.0	3.0	20.8*	i	0.8	-8.3
CCOc1ccc(C(=O)N2CCN(C(=O)c3ccco3)CC2)cc1OCC	9.0	6.0	0.5	i	0.9	10.7
c1ccc(-c2nnc(-c3ccccn3)nn2)nc1	5.0	0.0	24.5*	i	1.1	7.0
COc1cc(C2c3c(oc4ccccc4c3=O)C(=O)N2Cc2ccncc2)ccc1O (stereo not drawn)	2.0	6.0	1.4	i	0.9	12.1
COC(=O)c1ccc(COc2ccc3c4c(c(=O)oc3c2)CCC4)o1	4.0	3.0	5.1	+	0.9	12.8
CCOc1ncccc1C(=O)OCc1cc(=O)n2c(n1)sc1ccccc12	0.0	25.0*	5.4	i	0.9	4.7
COc1ccc(CN2CCN(C(=O)c3cccs3)CC2)cc1Br	49.0*	13.0	7.9	i	0.9	-3.1
COc1ccc(S(=O)(=O)Nc2ccccc2C(F)(F)F)cc1	9.0	0.0	0.2	i	0.9	8.2
